According to ChEMBL document CHEMBL1132259, “Non-peptide GPIIb/IIIa inhibitors. 20. Centrally constrained thienothiophene alpha-sulfonamides are potent, long acting in vivo inhibitors of platelet aggregation” (J Med Chem, 1999):

What was measured:
[1] = target: T1, Integrin alpha-IIb/beta-3 (Homo sapiens, UniProt P05106+P08514); assay: Displacement of L-762,745 from Fibrinogen Receptor of human platelets by flow cytometry
Procedure, shortened: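 Resting human gel-filtered platelets at 2 × 10⁶ cells/mL final, incubated 2 h at room temperature with fluorescein-labelled L-762,745 (110 nM final) and competitor at 0.05–1000 nM. Read by flow cytometry (FACScan).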
Target sequence in this assay (P05106 27-788 limits assumed): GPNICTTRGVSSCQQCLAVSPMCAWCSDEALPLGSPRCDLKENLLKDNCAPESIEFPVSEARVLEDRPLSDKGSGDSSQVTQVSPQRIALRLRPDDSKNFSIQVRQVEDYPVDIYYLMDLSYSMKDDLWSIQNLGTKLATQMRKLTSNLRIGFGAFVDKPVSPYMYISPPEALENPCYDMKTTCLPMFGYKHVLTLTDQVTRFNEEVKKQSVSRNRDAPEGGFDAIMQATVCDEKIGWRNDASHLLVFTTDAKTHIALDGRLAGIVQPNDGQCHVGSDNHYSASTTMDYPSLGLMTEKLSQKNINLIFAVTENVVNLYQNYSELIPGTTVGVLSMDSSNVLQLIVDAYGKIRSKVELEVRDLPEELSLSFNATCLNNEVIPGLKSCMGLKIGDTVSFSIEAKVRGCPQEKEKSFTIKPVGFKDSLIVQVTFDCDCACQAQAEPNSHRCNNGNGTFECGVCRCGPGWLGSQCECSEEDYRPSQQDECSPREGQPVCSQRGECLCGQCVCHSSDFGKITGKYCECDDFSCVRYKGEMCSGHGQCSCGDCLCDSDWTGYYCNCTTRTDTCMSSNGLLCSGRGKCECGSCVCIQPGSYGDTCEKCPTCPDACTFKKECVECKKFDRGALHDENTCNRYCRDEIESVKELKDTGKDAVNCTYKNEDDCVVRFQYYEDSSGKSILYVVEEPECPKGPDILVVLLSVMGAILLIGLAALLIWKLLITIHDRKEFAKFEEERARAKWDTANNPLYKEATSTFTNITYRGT
Target sequence in this assay (P08514 32-887 limits assumed): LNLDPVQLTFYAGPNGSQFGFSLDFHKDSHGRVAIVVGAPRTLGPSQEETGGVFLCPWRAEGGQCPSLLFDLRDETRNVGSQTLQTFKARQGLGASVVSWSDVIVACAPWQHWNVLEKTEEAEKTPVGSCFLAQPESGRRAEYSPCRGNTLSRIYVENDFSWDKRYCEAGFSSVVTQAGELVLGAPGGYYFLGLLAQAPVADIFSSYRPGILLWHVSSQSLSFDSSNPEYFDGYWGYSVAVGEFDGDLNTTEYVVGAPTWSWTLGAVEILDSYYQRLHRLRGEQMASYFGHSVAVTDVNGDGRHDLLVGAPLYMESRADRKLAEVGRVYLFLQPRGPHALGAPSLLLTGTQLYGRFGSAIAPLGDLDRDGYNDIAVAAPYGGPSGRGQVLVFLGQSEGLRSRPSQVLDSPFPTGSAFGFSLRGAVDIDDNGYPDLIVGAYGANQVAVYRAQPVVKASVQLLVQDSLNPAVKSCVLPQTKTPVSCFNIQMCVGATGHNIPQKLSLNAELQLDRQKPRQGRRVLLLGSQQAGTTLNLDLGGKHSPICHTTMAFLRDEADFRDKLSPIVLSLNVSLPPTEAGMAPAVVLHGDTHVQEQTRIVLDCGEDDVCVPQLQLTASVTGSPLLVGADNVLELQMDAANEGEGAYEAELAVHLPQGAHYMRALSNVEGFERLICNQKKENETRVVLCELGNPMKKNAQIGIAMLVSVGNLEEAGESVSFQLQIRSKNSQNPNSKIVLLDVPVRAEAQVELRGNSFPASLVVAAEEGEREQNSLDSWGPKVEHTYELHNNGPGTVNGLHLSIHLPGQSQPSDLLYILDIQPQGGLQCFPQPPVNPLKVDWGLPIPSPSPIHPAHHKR
Target sequence in this assay (P08514 891-1039 limits assumed): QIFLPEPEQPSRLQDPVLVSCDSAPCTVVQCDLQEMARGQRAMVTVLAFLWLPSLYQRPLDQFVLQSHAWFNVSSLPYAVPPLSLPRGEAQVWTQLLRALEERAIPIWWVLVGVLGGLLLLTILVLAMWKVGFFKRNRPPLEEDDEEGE

[2] = target: T1, Integrin alpha-IIb/beta-3; assay: Inhibition of [125I]L-692884 binding to purified GPIIb/IIIa by silicate scintillation proximity assay(SPA); type: protein-complex assay
[3] = target: T1, Integrin alpha-IIb/beta-3; assay: In vitro inhibition of [125I]L-692884 binding to Fibrinogen receptor by silicate scintillation proximity assay(SPA); type: protein-complex assay
[4] = target: T1, Integrin alpha-IIb/beta-3; assay: Equilibrium dissociation constant was measured from displacement of L-762,745 from Fibrinogen receptor of human platelets by flow cytometry
Target sequence in this assay (P05106 27-788 limits assumed): as the sequence (P05106 27-788 limits assumed) above
Target sequence in this assay (P08514 32-887 limits assumed): as the sequence (P08514 32-887 limits assumed) above
Target sequence in this assay (P08514 891-1039 limits assumed): as the sequence (P08514 891-1039 limits assumed) above

In the case of `CCOCCS(=O)(=O)N[C@@H](CNC(=O)c1cc2cc(CCC3CCNCC3)sc2s1)C(=O)O`, the Kd [1] is reported as 1.2 nM and the ED50 [2] is reported as 0.13 nM.
With `O=C(NC[C@H](NS(=O)(=O)c1cccs1)C(=O)O)c1cc2sc(CCC3CCNCC3)cc2s1` the IC50 [3] was 0.04 nM and the Kd [4] was 0.092 nM.
With `O=C(O)CCNC(=O)c1ccc2c(c1)C(=O)N(CCC1CCNCC1)C2` the IC50 [3] was 13 nM and the Kd [4] was 550 nM.
For `CS(=O)(=O)N[C@@H](CNC(=O)c1cc2cc(CCC3CCNCC3)sc2s1)C(=O)O`, the Kd [1] was 52 nM and the ED50 [2] was 1.2 nM.
Molecule `O=C(NC[C@H](NS(=O)(=O)c1cccnc1)C(=O)O)c1cc2cc(CCC3CCNCC3)sc2s1` has an IC50 [3] of 0.047 nM and a Kd [4] of 0.07 nM.
For `O=C(NC[C@H](NS(=O)(=O)c1ccc(Cl)cc1)C(=O)O)c1cc2cc(CCC3CCNCC3)sc2s1`, the IC50 [3] was 0.09 nM and the Kd [4] was 0.026 nM.
With `CCCCS(=O)(=O)N[C@@H](CNC(=O)c1cc2cc(CCC3CCNCC3)sc2s1)C(=O)O` the Kd [1] was 5.6 nM and the ED50 [2] was 0.12 nM.
Work on `O=C(NCC(NS(=O)(=O)c1cccnc1)C(=O)O)c1cc2cc(CCC3CCNCC3)sc2s1` (single isomer, unassigned) yielded a Kd [4] of 28 nM and an ED50 [2] of 0.47 nM.
Molecule `CCCCS(=O)(=O)N[C@@H](CNC(=O)c1cc2sc(CCC3CCNCC3)cc2s1)C(=O)O` has an IC50 [3] of 0.21 nM and a Kd [4] of 3 nM.
`O=C(NC[C@H](NS(=O)(=O)c1ccccc1)C(=O)O)c1cc2cc(CCC3CCNCC3)sc2s1` was tested, and the IC50 [3] was 0.03 nM and the Kd [4] was 0.023 nM.
`O=C(NC[C@H](NS(=O)(=O)c1cccnc1)C(=O)O)c1cc2sc(CCC3CCNCC3)cc2s1` gave a Kd [1] of 0.08 nM and an ED50 [2] of 0.11 nM.
For `O=C(NC[C@H](NS(=O)(=O)c1ccccc1)C(=O)O)c1cc2sc(CCC3CCNCC3)cc2s1`, the Kd [4] was 0.15 nM.
For `CCOCCS(=O)(=O)N[C@@H](CNC(=O)c1cc2sc(CCC3CCNCC3)cc2s1)C(=O)O`, the Kd [1] was 1.1 nM and the ED50 [2] was 0.27 nM.
Work on `O=C(NC[C@H](NS(=O)(=O)c1cccnc1)C(=O)O)c1ccc2c(c1)C(=O)N(CCC1CCNCC1)C2` yielded a Kd [4] of 2.2 nM.
Work on `O=C(NC[C@H](NS(=O)(=O)c1cccnc1)C(=O)O)c1cc2cc(CCCC3CCNCC3)sc2s1` yielded an IC50 [3] of 0.07 nM and a Kd [4] of 17 nM.
In the case of `O=C(NC[C@H](NS(=O)(=O)c1cccnc1)C(=O)O)c1cc2cc(C3CCNCC3)sc2s1`, the IC50 [3] is reported as 0.45 nM and the Kd [4] is reported as 22 nM.
With `O=C(NC[C@H](NS(=O)(=O)c1cccs1)C(=O)O)c1cc2cc(CCC3CCNCC3)sc2s1` the IC50 [3] was 0.04 nM and the Kd [4] was 0.15 nM.
